# Shown are actives, neighbours in structure and some others; about 1.6% of the full set was active somewhere.
# Scp-1 inhibitor = Scp-1 (human) phosphatase inhibition; Q9GZU7; Recombinant Scp1, phosphopeptide, malachite green phosphate absorbance; inhibition, % at 20 µM; 340,000 compounds, 0.88% hits; AID 493091;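 active = inhibition above about 50% at 20 µM, limit read from the data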;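 note: plate controls were DMSO wells with enzyme for no effect and wells lacking enzyme for full effect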
#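 Test system: SCP-1 catalytic domain; Buffer or medium: Acidic Tris acetate buffer with magnesium and detergent; Also added: Phosphorylated 17-residue peptide substrate; Compound: single 20 µM dose, 1% DMSO; Schedule: enzyme reaction 45 min at room temperature, colour 5 min, stabilisation 30 min; Signal: Phosphate-binding colour reagent, absorbance read at 630 nm.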
# DNMT1 block = blocks human DNA methyltransferase DNMT1; DNMT1 molecular beacon, Hinp1I cleavage, fluorescence; inhibition (reported as % activation of signal), % at 10 µM; 360,000 compounds, 0.83% hits; AID 588458; in the data active = inhibition above about 50%
# SUMO1 PPI mod = alters human SUMO1 binding to SIM partners; 360,000 compounds, 0.33% hits; inhibition, % at 20 µM; P63165; SUMO1 binding to a labelled peptide, TR-FRET, 1 h; in the data active = inhibition above about 37%
# Target sequence (P63165 whole entry, looked up): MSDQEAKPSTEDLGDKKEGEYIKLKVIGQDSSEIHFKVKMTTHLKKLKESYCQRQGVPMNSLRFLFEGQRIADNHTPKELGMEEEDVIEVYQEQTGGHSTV
# STEP block = inhibitors of human striatal-enriched phosphatase STEP. 360,000 compounds, 0.25% hits. P54829. recombinant STEP, OMFP fluorogenic substrate, fluorescence. inhibition, % at 20 µM. AID 588621;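 active = inhibition at 20 µM, scaled per plate between control wells, above about 37%, limit read from the data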;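 note: 0% = DMSO with enzyme and substrate and 100% = substrate only without enzyme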
# Target sequence (P54829 whole entry, looked up): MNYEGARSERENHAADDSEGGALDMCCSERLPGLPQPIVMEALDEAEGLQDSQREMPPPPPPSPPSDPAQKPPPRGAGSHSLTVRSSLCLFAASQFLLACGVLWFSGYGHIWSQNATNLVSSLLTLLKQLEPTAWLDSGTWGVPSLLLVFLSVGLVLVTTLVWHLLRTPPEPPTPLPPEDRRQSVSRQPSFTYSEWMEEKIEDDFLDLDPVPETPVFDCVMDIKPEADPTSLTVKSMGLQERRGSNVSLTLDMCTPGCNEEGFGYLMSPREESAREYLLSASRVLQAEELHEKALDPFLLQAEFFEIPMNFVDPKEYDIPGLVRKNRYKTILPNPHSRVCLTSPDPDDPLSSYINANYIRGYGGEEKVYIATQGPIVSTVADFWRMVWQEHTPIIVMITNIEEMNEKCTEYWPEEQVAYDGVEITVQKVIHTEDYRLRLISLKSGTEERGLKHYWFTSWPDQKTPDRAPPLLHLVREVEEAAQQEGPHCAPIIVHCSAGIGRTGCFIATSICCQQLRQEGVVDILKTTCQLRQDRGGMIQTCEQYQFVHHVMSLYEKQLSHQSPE
#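 Test system: STEP tyrosine phosphatase / Reagent: OMFP at 25 µM / Doses: 20 µM, 1% DMSO / Read-out: percent inhibition scaled to no-enzyme and uninhibited-enzyme controls, plate-pattern corrected / Detection: FITC-channel fluorescence of OMFP product / Medium: Bis-Tris buffer pH 6.0, 2.5 mM DTT, 0.005% Tween 20 / Schedule: 20 min at room temperature, dark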
# LMPTP inh = LMPTP (human) inhibition | P24666 | recombinant LMPTP-A, OMFP fluorogenic substrate, fluorescence intensity | inhibition, % at 20 µM | 360,000 compounds, 0.22% hits;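 active = compounds that cut the enzyme signal by at least half of the control window in the single-dose screen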;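 note: plate controls were DMSO wells with enzyme plus substrate for no effect and substrate without enzyme for full effect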
#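 Test system – LMPTP-A phosphatase enzyme · Quantity – 0.625 nM LMPTP-A final · Reagent – OMFP substrate, 400 µM final · Dosing – one test concentration per compound, 20 µM, with 3% DMSO overall · Timing – 50 min enzyme reaction at room temperature, protected from light · Detection – fluorescence intensity · Controls – substrate-only low control, DMSO enzyme-plus-substrate high control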
# F508del corr = CFTR F508del correction in bronchial cells; CFBE cells, YFP halide quenching; stimulated with forskolin plus potentiator P3; % fluorescence drop versus neutral controls; activity (quench increase), % at 7.58 µM; 350,000 compounds, 0.36% hits; AID 720511;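 active = mean added fluorescence quench of at least 8% versus neutral control, with both replicates also reaching 8%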;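 note: cells transiently co-express mutant CFTR-F508del with the halide-sensitive YFP; corrector assay measuring rescue of mutant channel to the surface after 24 h compound exposure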
# The depositor's hits bear a star; . = not tested or not shown.
SMILES,Scp-1 inhibitor,DNMT1 block,SUMO1 PPI mod,STEP block,LMPTP inh,F508del corr
CCNC(=O)[C@H]1[C@H](CO)[C@H]2Cn3c(ccc(-c4ccccc4)c3=O)[C@@H]1N2C(=O)CC1CC1,.,.,.,.,.,2
Cc1cc(OCC(=O)NCc2cccnc2)c2c(C)c(C)c(=O)oc2c1,-3,4,-13,-2,1,1
Cc1cc(C(=O)NC2CCCc3c2cnn3-c2ccc(C)c(C)c2)nc(C)n1 (stereo unspecified),-4,0,4,2,0,0
CNc1nc2c(-c3ccc(Cl)cc3)nnn2c2ccccc12,-7,21,-31,4,76*,-1
CCN(CC)S(=O)(=O)c1ccc(-c2nnc(SCC(=O)N3CCOCC3)o2)cc1,-3,4,2,2,-2,0
COc1ccccc1NS(=O)(=O)c1ccc(C)c(C(=O)Nc2cc(C)on2)c1,-11,3,2,1,0,8.8*
Fc1ccccc1/C=N/NC(=S)Nc1ccc(Cl)cc1Cl,-24,21,0,-1,0,12*
CCN1C(=O)c2cccc3c(S(=O)(=O)N(C(C)=O)c4ccc(OC(C)=O)cc4)ccc1c23,-8,1,-12,2,1,16*
Cc1cccc(NS(=O)(=O)Cc2ccccc2)n1,-5,-2,-2,1,-1,.
COc1ccc(CC(=O)Nc2nccs2)cc1S(=O)(=O)N1CCOCC1,0,0,-2,-1,0,17*
COc1ccc2c(c1)c(CC(=O)OCC(N)=O)c(C)n2C(=O)c1ccc(Cl)cc1,-7,-1,2,-1,2,0
COC(=O)c1cc2c(=O)c3ccccc3oc2nc1C,-12,2,-176,0,-1,-2
CN(Cc1c(C(=O)N/N=C/c2ccccc2O)nnn1-c1nonc1N)C1CCCCC1,.,59*,3,0,1,6
CC(C)CC1NC(=O)N(CC(=O)N2c3ccccc3NC(=O)C2(C)C)C1=O (stereo unspecified),9,1,-1,-2,0,1
C#CCOCCOCCOCCNc1nc(N2CCN(C(=O)CCCCCCCCCCNC(=O)Cn3cc(CCCCCN)nn3)CC2)nc(N2CCN(C(=O)CCCCCCCCCCNC(=O)[C@H]([C@@H](C)CC)n3cc(CCCCN=C(N)N)nn3)CC2)n1,40,-32,39*,8,5,.
Cc1c(-c2ccc(Cl)cc2)oc(=O)c2c(N)n(-c3ccccc3)nc12,-21,54*,-2,0,2,.
COC(=O)c1ccccc1NC1=C/C(=N\S(=O)(=O)c2ccc(C(=O)O)cc2)c2ccccc2C1=O,12,81*,103*,25,2,.
COc1ccc(-c2cccc(-c3nc(C(=O)NCC(F)(F)F)cc4c3[C@H](CCO)N([S@@](=O)C(C)(C)C)C4)c2)cc1,.,.,.,.,.,2
O=C1C=C(c2ccc3ncccc3c2)C[C@@H](c2ccc3c(c2)OCO3)C1,1,-5,-29,2,9,9.8*
O=C(O)C1C2C=CC(O2)C1C(=O)NCCC1=CCCCC1 (stereo unspecified),38,53*,4,7,-2,.
CC(=O)Nc1ccc(/C=N/NC(=O)c2cc(-c3ccco3)nc3ccccc23)cc1,-1,-6,-3,1,0,0
Cc1noc(C)c1S(=O)(=O)Nc1ccc2c(c1)CC(=O)N([C@@H](C)CO)C[C@H](C)[C@H](CN(C)Cc1ccc(C(=O)O)cc1)O2,.,.,.,.,.,0
Nc1[nH]c(C(=O)c2ccccc2)c(-c2ccccc2C(F)(F)F)c1C(=O)NCCc1c[nH]c2ccccc12,.,.,3,.,3,9.8*
O=C(COC(=O)c1ccccc1Nc1ccccc1)NCc1ccco1,-7,-2,2,-1,0,.
COC(=O)c1c(C)cc(O)cc1O,-4,-2,5,1,-1,0
SMILES,Scp-1 inhibitor,DNMT1 block,SUMO1 PPI mod,STEP block,LMPTP inh,F508del corr
CCC1(c2ccccc2)NC(=O)N(CC(=O)NCc2ccncc2)C1=O (stereo unspecified),-10,-1,-3,-2,-2,-2
CCn1c(C)[n+](Cc2ccccc2)c2ccc(Cl)cc21,1,-1,-2,-1,1,-2
C[C@@H]1CN([C@H](C)CO)C(=O)c2cccc(NC(=O)C3CCCCC3)c2O[C@H]1CN(C)C(=O)Nc1ccc2c(c1)OCO2,.,.,.,.,.,0
C[C@@H]1CN([C@H](C)CO)C(=O)c2cc(NC(=O)Cc3cn(C)c4ccccc34)ccc2O[C@@H]1CN(C)Cc1ccc2c(c1)OCO2,.,.,.,.,.,0
O=[N+]([O-])c1ccc(Cl)cc1Sc1nc2ccccc2o1,-10,7,-26,3,3,3
CC(OC(=O)c1ccc([N+](=O)[O-])s1)C(=O)NC1CCCCC1C (stereo unspecified),-2,71*,13,2,-1,0
Cc1ccc(NC(=O)Nn2cnnc2)cc1Cl,-6,2,49*,-2,0,-1
COc1ccccc1NC1=C(NC(C)=O)C(=O)c2ccccc2C1=O,-2,-14,-34,0,3,8.2*
CN1C(=CC=C2C=C(I)C(=O)C(I)=C2)C(C)(C)c2ccccc21,7,3,-20,13,31,9.6*
CCCN(C)C[C@H]1Oc2cc(C#CC3CCCCC3)ccc2S(=O)(=O)N([C@@H](C)CO)C[C@H]1C,.,.,.,.,.,6
CCC(=O)N(C)C[C@@H]1Oc2ncc(-c3ccc(C(=O)N(C)C)cc3)cc2C(=O)N([C@H](C)CO)C[C@H]1C,.,.,.,.,.,2
CC1=C(C#N)C(=O)NC(=O)/C1=C\c1ccc(-c2cc(C)c(C)cc2[N+](=O)[O-])o1,78*,13,18,5,3,-1
CC(C)C(=O)Nc1ccc2c(c1)C(=O)N(C)[C@@H]1CC[C@H](CC(=O)NCc3ccc(F)cc3)O[C@H]1CO2,.,.,.,.,.,3
Cc1ccc(S(=O)(=O)/N=C2\C=C(Nc3ccc(O)cc3)C(=O)c3ccccc32)cc1,-10,53*,12,4,9,.
COc1cc(/C=C2\CCc3c2nc2ccccc2c3C(=O)O)cc(OC)c1OC,71*,97*,48*,42*,8,0
COc1cc(C(=O)Nc2ccc3c(c2)ncn3C)cc(OC)c1OC,-4,0,3,-1,0,12*
CN1C(=O)c2cc(NC(=O)c3cccc(F)c3)ccc2OC[C@@H]2O[C@@H](CC(=O)O)CC[C@H]21,.,.,.,.,.,2
CCC(CO)Oc1cc(NCc2ccccc2)c2ncn(C(C)C)c2c1 (stereo unspecified),0,-12,0,-2,0,0
CCC/C(C#Cc1ccc(N(C)C)cc1)=C1/c2ccccc2C(=O)N1c1ccccc1,57*,10,-6,-30,3,2
CCCN(C)C[C@H]1OCc2cnnn2CCCC(=O)N([C@H](C)CO)C[C@H]1C,.,.,.,.,.,1

# Screens: PubChem, several laboratories
